In brackets after ≈: the same amount, converted by molar mass. Activity calls are given as the source filed them. The rule behind the calls is not given here.
Tests used:
MDA-MB-231 = test: Cytotoxicity against human MDA-MB-231 cells after 48 hrs by MTT assay; assay type: functional, cell-based; conditions: MDA-MB-231, 48 h
How it was run: (§1)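 Log-phase cells harvested by trypsinization, seeded 24 h, then exposed to a range of compound concentrations for 48 h; etoposide positive and DMSO negative controls, final DMSO below 2%. Cells kept at 37 °C, 5% CO2, humidified. MTT formazan absorbance read; % inhibition = (Abs control − Abs treated)/Abs control × 100; IC50 from concentration–response curves by regression.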

T47D [1] = test: Cytotoxicity against human T47D cells after 48 hrs by MTT assay; assay type: functional, cell-based; how it was run: as §1
MCF7 [2] = test: Cytotoxicity against human MCF7 cells after 48 hrs by MTT assay; assay type: functional, cell-based; conditions: MCF7, 48 h; how it was run: as §1
MRC5 [3] = test: Cytotoxicity against human MRC5 cells after 48 hrs by MTT assay; assay type: cell-based; conditions: MRC5, 48 h; how it was run: as §1
MCF7 [4] = test: Induction of apoptosis in human MCF7 cells assessed as necrotic cells at IC50 using annexin V-PE/7-AAD double staining by flow cytometry (reference value: 0%); assay type: functional
MCF7 [5] = test: Selectivity index, ratio of IC50 for human MRC5 cells to IC50 for human MCF7 cells; assay type: functional
How it was run: (§2)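 Ratio of IC50 in non-tumoral MRC-5 cells to IC50 in the cancer line, both from the 48 h MTT assay.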

[6] = Inhibition of sheep brain tubulin polymerization assessed as reduction of microtubule assembly after 30 mins by UV-visible spectrophotometry
Ovis aries = species on record: Ovis aries; test: Inhibition of sheep brain tubulin polymerization assessed as reduction of microtubule assembly
MCF7 [7] = test: Induction of apoptosis in human MCF7 cells assessed as viable cells at IC50 using annexin V-PE/7-AAD double staining by flow cytometry (reference value: 95%); assay type: functional
MRC5 [8] = test: Selectivity index, ratio of IC50 for human MRC5 cells to IC50 for human T47D cells; assay type: functional; how it was run: as §2
MRC5 [9] = test: Selectivity index, ratio of IC50 for human MRC5 cells to IC50 for human MDA-MB-231 cells; assay type: functional; how it was run: as §2
MCF7 [10] = test: Induction of apoptosis in human MCF7 cells assessed as late apoptotic cells at IC50 using annexin V-PE/7-AAD double staining by flow cytometry (reference value: 0.12%); assay type: functional
MCF7 [11] = test: Induction of apoptosis in human MCF7 cells at IC50 after 24 hrs by acridine orange/ethidium bromide staining test; assay type: functional, cell-based
MCF7 [12] = test: Induction of apoptosis in human MCF7 cells assessed as early apoptotic cells at IC50 using annexin V-PE/7-AAD double staining by flow cytometry (reference value: 4.88%); assay type: functional
T47D [13] = test: Induction of apoptosis in human T47D cells at IC50 after 24 hrs by acridine orange/ethidium bromide staining test; assay type: functional, cell-based

SMILES | IC50 (MDA-MB-231) | IC50 (T47D [1]) | IC50 (MCF7 [2]) | also measured
COc1cc(-n2c(-c3ccc(Cl)cc3Cl)csc2=S)cc(OC)c1OC | 49 µg/mL (≈ 114 µM) | 43.4 µg/mL (≈ 101 µM) | 23.6 µg/mL (≈ 55.1 µM) | 
COc1ccc(C(=O)CSC(=S)Nc2cc(OC)c(OC)c(OC)c2)cc1 | 16.4 µg/mL (≈ 40.2 µM) | 29.9 µg/mL (≈ 73.4 µM) | 18.6 µg/mL (≈ 45.6 µM) | 
COc1cc(-n2c(-c3ccc(C)cc3)csc2=S)cc(OC)c1OC | 11.8 µg/mL (≈ 31.6 µM) | 16.3 µg/mL (≈ 43.6 µM) | 19.7 µg/mL (≈ 52.7 µM) | IC50 (MRC5 [3]): > 100 µg/mL; Activity (MCF7 [4]): 0.02%; Ratio IC50 (MCF7 [5]): >5; pIC50 [6]: 4.14; inhibition (Ovis aries): Dose-dependent effect; Activity (MCF7 [7]): 33.24%; Ratio IC50 (MRC5 [8]): >5; Ratio IC50 (MRC5 [9]): >5; Activity (MCF7 [10]): 0.26%; Activity (MCF7 [11]): Active; Activity (MCF7 [12]): 66.47%; Activity (T47D [13]): Active
COc1cc(-n2c(-c3ccc(F)cc3)csc2=S)cc(OC)c1OC | 19.5 µg/mL (≈ 51.7 µM) | 38.9 µg/mL (≈ 103 µM) | 38.5 µg/mL (≈ 102 µM) | 
COc1cc(-n2c(-c3ccccc3)csc2=S)cc(OC)c1OC | 52 µg/mL (≈ 145 µM) | 31.6 µg/mL (≈ 87.9 µM) | > 100 µg/mL | 
COc1cc(-n2c(-c3ccc(Br)cc3)csc2=S)cc(OC)c1OC | 58 µg/mL (≈ 132 µM) | > 100 µg/mL | > 100 µg/mL | 
COc1ccc(-c2csc(=S)n2-c2cc(OC)c(OC)c(OC)c2)cc1 | 53.8 µg/mL (≈ 138 µM) | > 100 µg/mL | > 100 µg/mL | 
COc1ccc(-n2c(-c3ccccc3)csc2=S)cc1 | 36.8 µg/mL (≈ 123 µM) | 23.2 µg/mL (≈ 77.5 µM) | 88.5 µg/mL (≈ 296 µM) | 
COc1cc(-n2c(-c3ccc(-c4ccccc4)cc3)csc2=S)cc(OC)c1OC | > 100 µg/mL | > 100 µg/mL | 45.3 µg/mL (≈ 104 µM) | 
COc1cc(-n2c(-c3ccc(O)c(O)c3)csc2=S)cc(OC)c1OC | 29.8 µg/mL (≈ 76.1 µM) | 24.9 µg/mL (≈ 63.6 µM) | > 100 µg/mL | 
COc1ccc(-n2c(-c3ccccc3)csc2=S)cc1OC | 19.1 µg/mL (≈ 58 µM) | 33.1 µg/mL (≈ 100 µM) | 17.6 µg/mL (≈ 53.4 µM) | 
COc1cc(N2C(=S)SCC2(O)c2ccc(Br)cc2)cc(OC)c1OC (racemic) | 15.1 µg/mL (≈ 33.1 µM) | 16.3 µg/mL (≈ 35.7 µM) | 16.5 µg/mL (≈ 36.2 µM) | 
COc1cc(N2C(=S)SCC2(O)c2ccc(Cl)cc2Cl)cc(OC)c1OC (racemic) | 14.5 µg/mL (≈ 32.5 µM) | 16.9 µg/mL (≈ 37.9 µM) | 9.6 µg/mL (≈ 21.5 µM) | IC50 (MRC5 [3]): 47.3 µg/mL (≈ 106 µM); Activity (MCF7 [4]): 0%; Activity (MCF7 [7]): 48.32%; Activity (MCF7 [10]): 0.02%; Activity (MCF7 [11]): Active; Activity (MCF7 [12]): 51.67%; Activity (T47D [13]): Active
COc1cc(-n2c(-c3ccc(Cl)cc3)csc2=S)cc(OC)c1OC | > 100 µg/mL | > 100 µg/mL | > 100 µg/mL | 
COc1cc(-n2c(-c3ccc(O)cc3)csc2=S)cc(OC)c1OC | 22.9 µg/mL (≈ 61 µM) | 26.4 µg/mL (≈ 70.3 µM) | 35.1 µg/mL (≈ 93.5 µM) | 
COc1cc([C@@H]2c3cc4c(cc3[C@@H](O[C@@H]3O[C@@H]5CO[C@@H](C)O[C@H]5[C@H](O)[C@H]3O)[C@H]3COC(=O)[C@H]23)OCO4)cc(OC)c1O [ETOPOSIDE] | 7.2 µg/mL (≈ 12.2 µM) | 8.2 µg/mL (≈ 13.9 µM) | 9.4 µg/mL (≈ 16 µM) | Activity (MCF7 [4]): 0%; Activity (MCF7 [7]): 83.39%; Activity (MCF7 [10]): 0.01%; Activity (MCF7 [12]): 16.6%

Source: ChEMBL document CHEMBL3085702, “Synthesis and biological evaluation of 3-(trimethoxyphenyl)-2(3H)-thiazole thiones as combretastatin analogs” (Eur J Med Chem, 2013)
